Test results as given in PMC3062473 (ChemMedChem, 2010).

What was measured:
[1] = Bi-directional Caco-2 permeability; format: in vitro ADME; conditions: human
Method in brief: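 Contract-lab bidirectional Caco-2 permeability. Run as three separate experiments, each with two separate internal control groups.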

[2] = Microsomal stability; format: in vitro ADME, human; conditions: for microsomal CLint / half-life: human, liver microsomes; for half-life: Microsomal Stability t1/2, human liver microsomes
Method in brief: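 Human microsomal stability, profiled by a contract lab alongside internal control compounds. Includes minus-NADPH and minus-compound control incubations.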

[3] = target: Pgp (Homo sapiens, UniProt P08183); assay: Caco-2 permeability in the presence of verapamil; format: in vitro ADME; conditions: Caco-2 control experiment with verapamil
Pgp, sequence (P08183 whole entry): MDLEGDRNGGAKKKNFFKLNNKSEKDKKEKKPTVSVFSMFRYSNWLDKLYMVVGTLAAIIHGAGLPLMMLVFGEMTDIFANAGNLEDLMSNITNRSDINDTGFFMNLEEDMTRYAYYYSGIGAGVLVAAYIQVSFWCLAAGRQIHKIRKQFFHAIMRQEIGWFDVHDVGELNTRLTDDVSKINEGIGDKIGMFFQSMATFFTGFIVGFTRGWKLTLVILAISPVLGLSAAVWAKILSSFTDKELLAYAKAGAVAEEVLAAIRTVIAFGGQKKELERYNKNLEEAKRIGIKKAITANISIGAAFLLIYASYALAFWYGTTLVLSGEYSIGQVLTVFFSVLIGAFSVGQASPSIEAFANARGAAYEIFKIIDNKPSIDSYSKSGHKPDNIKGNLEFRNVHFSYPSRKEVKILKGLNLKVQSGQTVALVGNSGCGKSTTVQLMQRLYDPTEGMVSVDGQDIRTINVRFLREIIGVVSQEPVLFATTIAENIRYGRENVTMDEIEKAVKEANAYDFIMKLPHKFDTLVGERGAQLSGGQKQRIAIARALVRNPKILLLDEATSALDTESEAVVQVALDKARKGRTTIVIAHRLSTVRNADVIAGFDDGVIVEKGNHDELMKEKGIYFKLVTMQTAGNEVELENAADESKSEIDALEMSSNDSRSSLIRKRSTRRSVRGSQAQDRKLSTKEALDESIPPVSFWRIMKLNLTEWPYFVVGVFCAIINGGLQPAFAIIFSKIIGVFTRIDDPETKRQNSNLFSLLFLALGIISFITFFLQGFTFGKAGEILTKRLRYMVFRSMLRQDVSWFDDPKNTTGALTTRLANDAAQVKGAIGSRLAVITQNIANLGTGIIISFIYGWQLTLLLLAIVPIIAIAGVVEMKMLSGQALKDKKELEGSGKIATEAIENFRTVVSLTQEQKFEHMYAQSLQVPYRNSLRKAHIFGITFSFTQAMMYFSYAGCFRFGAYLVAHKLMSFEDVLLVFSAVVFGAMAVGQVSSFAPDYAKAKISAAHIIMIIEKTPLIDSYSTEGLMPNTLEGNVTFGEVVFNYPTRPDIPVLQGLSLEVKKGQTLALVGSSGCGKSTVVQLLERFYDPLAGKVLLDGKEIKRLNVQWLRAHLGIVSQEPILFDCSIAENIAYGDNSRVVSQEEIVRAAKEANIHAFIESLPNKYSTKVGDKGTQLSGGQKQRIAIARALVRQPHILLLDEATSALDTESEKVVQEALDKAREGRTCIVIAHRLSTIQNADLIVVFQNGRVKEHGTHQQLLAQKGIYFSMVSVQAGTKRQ

[4] = Aqueous degradation study by LCMS over 96 hours; format: physicochemical; conditions: for aqueous stability (in words): up to 96 hours
[5] = Plasma protein binding, equilibrium dialysis in 100% plasma; format: in vitro ADME, human; conditions: human, plasma (100%)
[6] = target: T1, Caspase 7 (Homo sapiens, UniProt P55210); assay: Reaction Biology caspase panel; format: biochemical
T1 sequence (P55210 24-198 limits assumed): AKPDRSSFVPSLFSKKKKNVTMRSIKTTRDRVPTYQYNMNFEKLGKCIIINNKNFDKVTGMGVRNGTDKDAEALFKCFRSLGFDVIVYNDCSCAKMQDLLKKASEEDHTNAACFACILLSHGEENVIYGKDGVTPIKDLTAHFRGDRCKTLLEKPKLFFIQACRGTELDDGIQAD
T1 sequence (P55210 207-303 limits assumed): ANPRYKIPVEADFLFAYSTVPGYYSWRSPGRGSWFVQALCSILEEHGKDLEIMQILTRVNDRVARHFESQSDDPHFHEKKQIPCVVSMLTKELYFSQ

[7] = target: T2, Caspase 6 (Homo sapiens, UniProt P55212); assay: Reaction Biology caspase panel; format: biochemical
T2 sequence (P55212 24-179 limits assumed): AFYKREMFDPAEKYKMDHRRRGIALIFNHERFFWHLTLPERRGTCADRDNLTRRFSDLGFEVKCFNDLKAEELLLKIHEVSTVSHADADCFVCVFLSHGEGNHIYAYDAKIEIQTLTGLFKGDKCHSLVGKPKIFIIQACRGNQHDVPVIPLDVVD
T2 sequence (P55212 194-293 limits assumed): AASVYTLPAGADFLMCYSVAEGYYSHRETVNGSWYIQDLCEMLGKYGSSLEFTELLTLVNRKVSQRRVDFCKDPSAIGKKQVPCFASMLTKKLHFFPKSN

[8] = target: T3, Caspase 4 (Homo sapiens, UniProt P49662); assay: Reaction Biology caspase panel; format: biochemical
T3 sequence (P49662 81-270 limits assumed): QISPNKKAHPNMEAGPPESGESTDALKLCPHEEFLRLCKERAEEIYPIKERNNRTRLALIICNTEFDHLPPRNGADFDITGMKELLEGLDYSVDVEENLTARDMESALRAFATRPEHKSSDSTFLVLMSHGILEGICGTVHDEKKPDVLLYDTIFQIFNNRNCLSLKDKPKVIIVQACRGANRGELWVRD
T3 sequence (P49662 290-377 limits assumed): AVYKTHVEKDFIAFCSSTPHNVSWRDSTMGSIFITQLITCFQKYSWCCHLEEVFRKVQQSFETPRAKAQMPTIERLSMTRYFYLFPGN

[9] = target: T4, Caspase 14 (Homo sapiens, UniProt P31944); assay: Reaction Biology caspase panel; format: biochemical
T4 sequence (P31944 6-146 limits assumed): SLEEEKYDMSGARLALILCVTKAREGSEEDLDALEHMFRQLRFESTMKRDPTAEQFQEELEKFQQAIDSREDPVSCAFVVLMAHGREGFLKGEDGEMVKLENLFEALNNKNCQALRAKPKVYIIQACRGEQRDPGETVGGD
T4 sequence (P31944 153-242 limits assumed): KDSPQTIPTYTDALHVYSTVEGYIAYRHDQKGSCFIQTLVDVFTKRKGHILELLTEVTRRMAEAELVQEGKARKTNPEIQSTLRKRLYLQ

[10] = target: T5, caspase 1 (Homo sapiens, UniProt P29466); assay: Reaction Biology caspase panel; format: biochemical
T5 sequence (P29466 120-297 limits assumed): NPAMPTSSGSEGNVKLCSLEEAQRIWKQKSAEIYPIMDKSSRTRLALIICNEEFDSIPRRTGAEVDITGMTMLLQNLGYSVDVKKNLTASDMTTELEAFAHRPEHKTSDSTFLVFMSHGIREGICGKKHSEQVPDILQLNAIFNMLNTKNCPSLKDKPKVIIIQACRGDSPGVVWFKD
T5 sequence (P29466 317-404 limits assumed): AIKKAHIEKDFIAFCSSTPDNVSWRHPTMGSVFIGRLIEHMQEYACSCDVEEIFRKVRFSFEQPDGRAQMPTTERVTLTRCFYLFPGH

[11] = target: Caspase 8 (Homo sapiens, UniProt Q14790); assay: Reaction Biology caspase panel; format: biochemical
Caspase 8, sequence (Q14790 217-374 limits assumed): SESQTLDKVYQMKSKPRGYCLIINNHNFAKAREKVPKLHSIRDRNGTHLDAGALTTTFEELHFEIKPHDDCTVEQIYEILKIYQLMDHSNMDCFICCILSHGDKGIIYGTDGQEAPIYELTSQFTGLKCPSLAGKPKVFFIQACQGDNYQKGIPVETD
Caspase 8, sequence (Q14790 385-479 limits assumed): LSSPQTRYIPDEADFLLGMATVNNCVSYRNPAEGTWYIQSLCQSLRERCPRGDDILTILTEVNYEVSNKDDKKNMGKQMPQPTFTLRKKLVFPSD

[12] = target: T5, caspase 1; assay: Caspase 1 fluorescence assay, Ac-LEHD-AMC substrate, 2 nM enzyme; format: biochemical
Method in brief: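 Compound added from DMSO as a 12-point duplicate titration (0.65 pM to 57.5 μM) and preincubated 15 min at RT. Then 5 μM Ac-LEHD-AMC final was added and the initial rate followed 20 min at RT (ex 340/em 450 nm). Percent inhibition was taken against median uninhibited and uncatalyzed controls, with a four-parameter Hill fit.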

[13] = target: T6, Caspase 10 (Homo sapiens, UniProt Q92851); assay: Reaction Biology caspase panel; format: biochemical
T6 sequence (Q92851 220-415 limits assumed): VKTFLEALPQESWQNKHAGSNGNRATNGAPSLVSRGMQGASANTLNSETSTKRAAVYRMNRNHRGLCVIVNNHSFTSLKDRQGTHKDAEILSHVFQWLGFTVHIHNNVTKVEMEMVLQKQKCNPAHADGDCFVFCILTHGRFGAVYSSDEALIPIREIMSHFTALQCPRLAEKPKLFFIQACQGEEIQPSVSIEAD
T6 sequence (Q92851 416-521 limits assumed): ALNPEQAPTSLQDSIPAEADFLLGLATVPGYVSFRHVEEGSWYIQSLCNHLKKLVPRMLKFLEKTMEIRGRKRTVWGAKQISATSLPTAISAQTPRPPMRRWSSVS

[14] = target: T7, Caspase 3 (Homo sapiens, UniProt P42574); assay: Reaction Biology caspase panel; format: biochemical
T7 sequence (P42574 29-175 limits assumed): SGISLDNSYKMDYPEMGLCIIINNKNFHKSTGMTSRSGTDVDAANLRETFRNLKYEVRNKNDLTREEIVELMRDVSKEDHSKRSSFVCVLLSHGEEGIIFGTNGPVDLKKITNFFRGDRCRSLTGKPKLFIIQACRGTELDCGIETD
T7 sequence (P42574 176-277 limits assumed): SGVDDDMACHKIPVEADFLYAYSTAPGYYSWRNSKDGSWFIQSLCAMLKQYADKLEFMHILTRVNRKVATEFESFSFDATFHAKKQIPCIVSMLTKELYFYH

[15] = target: T8, Caspase 5 (Homo sapiens, UniProt P51878); assay: Reaction Biology caspase panel; format: biochemical
T8 sequence (P51878 137-327 limits assumed): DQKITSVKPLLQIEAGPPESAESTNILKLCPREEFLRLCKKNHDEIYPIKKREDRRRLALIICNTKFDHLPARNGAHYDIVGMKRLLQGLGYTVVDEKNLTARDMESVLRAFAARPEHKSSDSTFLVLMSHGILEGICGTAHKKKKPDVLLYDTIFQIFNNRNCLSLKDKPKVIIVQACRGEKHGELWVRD
T8 sequence (P51878 347-434 limits assumed): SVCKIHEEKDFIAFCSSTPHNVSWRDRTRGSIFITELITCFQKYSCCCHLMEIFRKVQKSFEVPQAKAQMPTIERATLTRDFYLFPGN

[16] = target: T9, Caspase 9 (Homo sapiens, UniProt P55211); assay: Reaction Biology caspase panel; format: biochemical
T9 sequence (P55211 1-315 limits assumed): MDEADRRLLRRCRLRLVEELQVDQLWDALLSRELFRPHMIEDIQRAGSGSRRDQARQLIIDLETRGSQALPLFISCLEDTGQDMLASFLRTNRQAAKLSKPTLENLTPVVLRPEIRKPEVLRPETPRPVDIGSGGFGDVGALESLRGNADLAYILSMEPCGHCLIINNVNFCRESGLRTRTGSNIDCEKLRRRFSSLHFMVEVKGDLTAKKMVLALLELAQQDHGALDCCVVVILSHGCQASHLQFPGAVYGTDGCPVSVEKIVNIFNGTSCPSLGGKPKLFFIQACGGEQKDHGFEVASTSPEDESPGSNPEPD
T9 sequence (P55211 331-416 limits assumed): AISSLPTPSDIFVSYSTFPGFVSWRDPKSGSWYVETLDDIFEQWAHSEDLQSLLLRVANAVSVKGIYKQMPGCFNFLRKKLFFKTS

Row | Structure (SMILES) | Papp A→B [1] | Papp B→A [1] | microsomal CLint [2] | substrate for Pgp efflux [3] | aqueous stability (in words) ([4]; neutral (pH 7)) | fraction unbound [5] | IC50 [6] | IC50 [7] | IC50 [8] | IC50 [9] | IC50 [10] | half-life [2] | aqueous stability (in words) ([4]; acidic (pH 2)) | aqueous stability (in words) ([4]; basic (pH 8)) | IC50 [11] | IC50 [12] | IC50 [13] | IC50 [14] | IC50 [15] | IC50 [16] | also measured
1 | CCO[C@@H]1OC(=O)C[C@@H]1NC(=O)[C@@H]1CCCN1C(=O)[C@@H](NC(=O)c1ccc(N)c(Cl)c1)C(C)(C)C [Compound 1, reference compound] | 0.797 ×10⁻⁶ cm/s | 32.7 ×10⁻⁶ cm/s | 0.147 µL/min/mg | substrates for Pgp efflux | moderate degradation | 0.006 |  |  |  |  |  |  |  |  |  |  |  |  |  |  | Microsomal Stability t1/2 ([2]; human liver microsomes, listed as VX-765): 157.2 h; degradation ([4]; pH 2, after 3.5 hours): 40%; compound decomposed ([4]; water (pH 7), after 48 hours): over 50%
2 | CC(=O)N[C@@H](CC(=O)O)C(=O)N[C@@H](CCC(=O)O)C(=O)N[C@H](C(=O)N[C@H](C=O)CC(=O)O)C(C)C [Ac-DEVD-CHO, reference compound] |  |  |  |  |  |  | 3.54 nM | 122 nM |  |  |  |  |  |  |  |  |  |  |  |  | 
3 | CC(C)(C)[C@H](NC(=O)c1ccc(N)c(Cl)c1)C(=O)N1CCC[C@H]1C(=O)N[C@H](C#N)Cc1nnn[nH]1 [Compound 16, (S)-1-((S)-2-(4-amino-3-chlorobenzamido)-3,3-dimethylbutanoyl)-N-((S)-1-cyano-2-(1H-tetrazol-5-yl)ethyl)pyrrolidine-2-carboxamide] | 0.13 ×10⁻⁶ cm/s | 0.193 ×10⁻⁶ cm/s | 9.38 µL/min/mg |  | resistant to degradation | 0.243 | > 10000 nM | > 10000 nM | 1380 nM | > 10000 nM | 2.58 nM | 2.47 h | resistant to degradation | resistant to degradation | > 10000 nM | 20.4 nM | > 10000 nM | > 10000 nM | 1300 nM | 91.5 nM | 
4 | CC(C)(C)[C@H](NC(=O)c1ccc(N)c(Cl)c1)C(=O)N1CCC[C@H]1C(=O)N[C@H](C#N)CC(=O)O [Compound 4, (S)-3-((S)-1-((S)-2-(4-amino-3-chlorobenzamido)-3,3-dimethylbutanoyl)pyrrolidine-2-carboxamido)-3-cyanopropanoic acid] | 0.144 ×10⁻⁶ cm/s | 0.06 ×10⁻⁶ cm/s | 10.3 µL/min/mg |  | moderate to good | 0.431 | > 10000 nM | > 10000 nM | 13.8 nM | 801 nM | 0.023 nM | 2.23 h | moderate to good | exceedingly stable | 25.2 nM | 0.316 nM | 89.7 nM | > 10000 nM | 3.6 nM | 2.17 nM | degradation ([4]; acidic (pH 2), after 72 hours): 50%; degradation ([4]; neutral (pH 7), after 72 hours): 50%; Ki [12]: 0.4 nM
5 | CCOC(=O)C[C@@H](C#N)NC(=O)[C@@H]1CCCN1C(=O)[C@@H](NC(=O)c1ccc(N)c(Cl)c1)C(C)(C)C [Compound 3, (S)-ethyl 3-((S)-1-((S)-2-(4-amino-3-chlorobenzamido)-3,3-dimethylbutanoyl)pyrrolidine-2-carboxamido)-3-cyanopropanoate] | 0.445 ×10⁻⁶ cm/s | 9.59 ×10⁻⁶ cm/s | 27.4 µL/min/mg | substrates for Pgp efflux | exceptionally stable | 0.071 | > 10000 nM | > 10000 nM | > 10000 nM | > 10000 nM | 43.4 nM | 0.845 h | exceptionally stable |  | > 10000 nM | 145 nM | > 10000 nM | > 10000 nM | 1570 nM | 1610 nM | degradation in liver microsomes without NADPH ([2]; without NADPH as a cofactor): slight degree of degradation; degradation (in words) ([4]; basic (pH 8), after 22 hours): fully degraded
